# What was measured:
# [1] = Log P value at the pH of 6.5; type: physicochemical; conditions: octanol/water, pH 6.5; read-out: LogD6.5
# Method in brief: (§1)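 Octanol/water partition. Inhibitor (0.3–0.5 mg) was dissolved in 1.00 mL octanol, and 200 μL was added to 5.00 mL buffer: 0.1 M PIPES pH 6.5 or 0.1 M HEPES pH 7.4. Samples were shaken 2 h and centrifuged, and both phases were diluted and quantified by HPLC. P was calculated from peak areas × dilution factors.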
# [2] = Log P value at the pH of 7.4; type: physicochemical; conditions: octanol/water, pH 7.4; read-out: LogD7.4; method in brief: as §1
# [3] = Solubility at 37 degree C and pH of 7.4; type: physicochemical; conditions: pH 7.4; read-out: S
# Renin [4] = target: T1, Renin (Homo sapiens, UniProt P00797); experiment: Inhibitory activity against purified human renal renin at pH 6.5; type: functional
# T1 sequence (P00797 whole entry): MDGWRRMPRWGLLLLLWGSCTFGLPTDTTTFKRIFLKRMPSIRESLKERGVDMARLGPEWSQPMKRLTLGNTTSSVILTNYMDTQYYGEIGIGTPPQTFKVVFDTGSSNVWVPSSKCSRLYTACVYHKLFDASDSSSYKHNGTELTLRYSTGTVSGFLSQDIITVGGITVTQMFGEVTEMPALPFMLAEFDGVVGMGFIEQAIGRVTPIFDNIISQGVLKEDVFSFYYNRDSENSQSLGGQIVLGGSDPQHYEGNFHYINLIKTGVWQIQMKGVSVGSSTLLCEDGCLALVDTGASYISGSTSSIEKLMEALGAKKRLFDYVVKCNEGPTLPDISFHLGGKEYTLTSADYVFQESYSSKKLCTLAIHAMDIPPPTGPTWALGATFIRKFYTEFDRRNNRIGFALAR
# Renin [5] = target: T1, Renin; experiment: Inhibitory activity against human plasma renin at pH 7.4; type: functional, cell-free
# [6] = % change in blood pressure when administarted intravenously.; type: ADME; conditions: iv
# Method in brief: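 Anesthetized, salt-depleted cynomolgus monkeys, 0.1 mg/kg iv bolus (n = 5). Maximum % change in mean arterial pressure taken from the T = 0 baseline. […] Values are mean ± SE.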
# [7] = target: Renin (Macaca fascicularis); experiment: Inhibitory activity against monkey plasma renin at pH 7.4
# [8] = Plasma level when given intraduodenally to anesthetized rats (systemic) at 10 min; type: ADME, organism-based; conditions: rat, read-out: Plasma level
# Method in brief: (§2)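 Anesthetized rats (n = 4) received unlabelled drug intraduodenally at 10 mg/kg. Portal and systemic blood were sampled at 10 and 30 min. Plasma drug levels were determined by a renin inhibition assay. Values are mean ± SE.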
# [9] = Plasma level when given intraduodenally to anesthetized rats (systemic) at 30 min; type: ADME, organism-based; conditions: rat, read-out: Plasma level; method in brief: as §2
# [10] = Plasma level when given intraduodenally to anesthetized rats from portal sample at 10 min; type: ADME, organism-based; conditions: rat, read-out: Plasma level; method in brief: as §2
# [11] = Plasma level when given intraduodenally to anesthetized rats from portal sample at 30 min; type: ADME, organism-based; conditions: rat, read-out: Plasma level; method in brief: as §2
# Rattus norvegicus [12] = experiment: Excretion of radiolabeled [14C]-21 in rats when administered intravenously at the dose of 1.0 mg/kg; type: ADME, organism-based; design: dose 1 mg/kg, route intravenous; conditions: in vivo, iv
# Method in brief: (§3)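 Rats got [14C]-labelled inhibitor (label at oxazolidinone carbonyl), 1 mg/kg orally or intravenously. Urine and feces were collected over 72 h. Feces were homogenized in 70% aqueous ethanol and aliquots burned in a sample oxidizer. Total radioactivity was counted by liquid scintillation with internal-standard quench correction and expressed as % of dose. Mean ± SE, n = 2.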
# Rattus norvegicus [13] = experiment: Excretion of radiolabeled [14C]-21 in rats when administered orally at the dose of 1.0 mg/kg; type: ADME, organism-based; design: dose 1 mg/kg, route oral; conditions: in vivo, po; method in brief: as §3
# Rattus norvegicus [14] = experiment: metabolic profile radiolabeled [14C]-21 in rats when administered intravenously at the dose of 1.0 mg/kg; type: ADME, organism-based; design: dose 1 mg/kg, route intravenous; conditions: in vivo, iv
# Method in brief: (§4)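 Rats were dosed orally or iv at 1 mg/kg with 14C-labelled drug. Urine and fecal samples were profiled by C-18 HPLC with a linear 15–50% aqueous acetonitrile gradient containing 0.1% TFA. Peaks were tentatively identified by retention time against reference standards, using 215 nm absorbance or radioactivity. Results are given as % of 14C dose, mean ± SE, n = 2.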
# Rattus norvegicus [15] = experiment: metabolic profile radiolabeled [14C]-21 in rats when administered orally at the dose of 1.0 mg/kg; type: ADME, organism-based; design: dose 1 mg/kg, route oral; conditions: in vivo, po; method in brief: as §4
SMILES,logD [1],logD [2],solubility [3],IC50 (Renin [4]),IC50 (Renin [5]),further results
CCN1C[C@@H]([C@H](O)[C@H](CC2CCCCC2)NC(=O)[C@H](Cc2cnc[nH]2)NC(=O)[C@@H](CC(=O)N(C)CCOC)Cc2ccccc2)OC1=O,2.29,2.45,3.4 mM,0.59 nM,1.5 nM,–
CCN1C[C@@H]([C@H](O)[C@H](CC2CCCCC2)NC(=O)[C@H](Cc2cnc[nH]2)NC(=O)[C@@H](CC(=O)N2C[C@H](OCOC)[C@H](OCOC)C2)Cc2ccccc2)OC1=O,2.08,2.31,4.5 mM,2.7 nM,11 nM,–
CCN1C[C@@H]([C@H](O)[C@H](CC2CCCCC2)NC(=O)[C@H](Cc2cnc[nH]2)NC(=O)[C@@H](CC(=O)N2C[C@H](OCOCCOC)[C@H](OCOCCOC)C2)Cc2ccccc2)OC1=O,1.56,1.87,8.7 mM,1.6 nM,7.3 nM,–
CCN1C[C@@H]([C@H](O)[C@H](CC2CCCCC2)NC(=O)[C@H](Cc2cnc[nH]2)NC(=O)[C@H](Cc2ccc(OC)cc2)NC(=O)N2C[C@H](OCOCCOC)[C@H](OCOCCOC)C2)OC1=O,1.58,1.67,–,8.5 nM,26 nM,–
CCN1C[C@@H]([C@H](O)[C@H](CC2CCCCC2)NC(=O)[C@H](Cc2cnc[nH]2)NC(=O)[C@@H](CC(=O)N2CCOCC2)Cc2ccccc2)OC1=O,1.9,2.2,–,0.99 nM,1.3 nM,–
CC(C)C(=O)N[C@@H](Cc1ccccc1)C(=O)N[C@@H](Cc1cnc[nH]1)C(=O)N[C@@H](CC1CCCCC1)[C@@H](O)[C@@H](O)CN=[N+]=[N-],–,–,0.045 mM,–,–,Change [6]: 18%; IC50 [7]: 0.29 nM
CCN1C[C@@H]([C@H](O)[C@H](CC2CCCCC2)NC(=O)[C@H](Cc2cnc[nH]2)NC(=O)[C@@H](CC(=O)N(C)CCOCOC)Cc2ccccc2)OC1=O,2.28,2.49,–,0.49 nM,1.1 nM,–
CCN1C[C@@H]([C@H](O)[C@H](CC2CCCCC2)NC(=O)[C@H](Cc2cnc[nH]2)NC(=O)[C@@H](CC(=O)N(C)CCO)Cc2ccccc2)OC1=O,1.74,1.94,5.2 mM,0.85 nM,2.5 nM,–
CCN1C[C@@H]([C@H](O)[C@H](CC2CCCCC2)NC(=O)[C@H](Cc2c[nH]cn2)NC(=O)[C@@H](CC(=O)N(C)CCOCOCCOC)Cc2ccccc2)OC1=O,1.89,2.21,5.4 mM,–,–,concentration at 10 min [8]: 1.6 ng/mL; concentration at 0.5 h [9]: 2.5 ng/mL; concentration at 10 min [10]: 360 ng/mL; concentration at 0.5 h [11]: 420 ng/mL; Dose (Rattus norvegicus [12]): 8.5%; Dose (Rattus norvegicus [13]): 1.9%; Change [6]: 43%; Dose (Rattus norvegicus [14]): 35%; Dose (Rattus norvegicus [15]): 73%
CCN1C[C@@H]([C@H](O)[C@H](CC2CCCCC2)NC(=O)[C@H](Cc2cnc[nH]2)NC(=O)[C@H](Cc2ccc(OC)cc2)NC(=O)N2C[C@H](OCOC)[C@H](OCOC)C2)OC1=O,1.94,2.06,–,12 nM,59 nM,–

# Now from value to compound, other results behind:
logD [1],logD [2],solubility [3],IC50 (Renin [4]),IC50 (Renin [5]),SMILES,further results
2.67,2.85,0.37 mM,1.7 nM,9.9 nM,CCN1C[C@@H]([C@H](O)[C@H](CC2CCCCC2)NC(=O)[C@H](Cc2c[nH]cn2)NC(=O)[C@H](Cc2ccc(OC)cc2)NC(=O)C(C)C)OC1=O,–
2.08,2.3,2.1 mM,4.6 nM,27 nM,CCN1C[C@@H]([C@H](O)[C@H](CC2CCCCC2)NC(=O)[C@H](Cc2c[nH]cn2)NC(=O)[C@H](Cc2ccc(OC)cc2)NC(=O)N(C)CCOCOC)OC1=O,–
1.83,2.03,–,1.7 nM,14 nM,CCN1C[C@@H]([C@H](O)[C@H](CC2CCCCC2)NC(=O)[C@H](Cc2c[nH]cn2)NC(=O)[C@H](Cc2ccc(OC)cc2)NC(=O)N(C)CCOCOCCOC)OC1=O,–
1.2,1.42,–,7.9 nM,46 nM,CCN1C[C@@H]([C@H](O)[C@H](CC2CCCCC2)NC(=O)[C@H](Cc2cnc[nH]2)NC(=O)[C@H](Cc2ccc(OC)cc2)NC(=O)N(C)CC(O)CO)OC1=O (stereo partly drawn),–
0.91,1.22,–,6.9 nM,8.7 nM,CCN1C[C@@H]([C@H](O)[C@H](CC2CCCCC2)NC(=O)[C@H](Cc2c[nH]cn2)NC(=O)[C@H](Cc2ccc(OC)cc2)NC(=O)N2C[C@@H](O)[C@@H](O)C2)OC1=O,–
1.91,2.11,5.9 mM,3.4 nM,9.6 nM,CCN1C[C@@H]([C@H](O)[C@H](CC2CCCCC2)NC(=O)[C@H](Cc2cnc[nH]2)NC(=O)[C@H](Cc2ccc(OC)cc2)NC(=O)N2CCOCC2)OC1=O,–

# Reference: ChEMBL document CHEMBL1124843, “Water-soluble renin inhibitors: design of a subnanomolar inhibitor with a prolonged duration of action” (J Med Chem, 1990)
